Data as given in ChEMBL document CHEMBL1157340, “Highly substituted terphenyls as inhibitors of parasite cGMP-dependent protein kinase activity” (J Nat Prod, 2006).

What was measured:
[1] = target: cGMP-dependent protein kinase (Eimeria tenella); assay: Inhibition of Eimeria tenella cGMP-dependent protein kinase assessed as inhibition of transfer of phosphate group by radiometric assay
Toxoplasma gondii = assay: Antiparasitic activity against Toxoplasma gondii in human foreskin fibroblast by beta-galactosidase assay; format: functional, organism-based
Outline: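 Human foreskin fibroblasts grown to confluence, then infected with T. gondii strain stably expressing bacterial β-galactosidase; parasite growth allowed 5 days with test samples present. Chlorophenol red-β-D-galactopyranoside added, further 2–4 h incubation, absorbance read at 570 nm as measure of parasite viability. IC50 reported.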

CN1CCC(c2cc(-c3ccncc3)c(-c3ccc(F)cc3)[nH]2)CC1
IC50 [1]: < 0.001 µM
IC50 (Toxoplasma gondii): 0.21 µM

COc1cc(-c2ccccc2)c(O)c(O)c1-c1ccccc1 [TERFEROL]
IC50 [1]: 3.9 µM
IC50 (Toxoplasma gondii): 26.8 µM

COc1c(O)c(-c2ccccc2)cc(O)c1-c1cc(O)ccc1O
IC50 [1]: 5.8 µM
IC50 (Toxoplasma gondii): 9.5 µM

COc1c(O)c(-c2ccccc2)cc(O)c1-c1ccccc1O
IC50 [1]: 5.2 µM
IC50 (Toxoplasma gondii): 10.4 µM
